Measured values as given in publication PMC4207575 (International Journal of Nanomedicine, 2014).
No end group written: not given here.

Set-up: species or system Kunming mice
Settings: mouse, in vivo, iv, 5 mg/kg
Method in brief: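 Kunming mice (10 weeks, 18–22 g), two groups of six; free or nanoparticle-loaded peptide at matched peptide dose by tail-vein injection. Tail-vein blood (20 μL) drawn at intervals into heparinized micropipettes and mixed with PBS; residue taken up in 50% acetonitrile/0.1% TFA. C18 HPLC at 40°C, water/acetonitrile (0.1% TFA) gradient, 280 nm, thymopentin internal standard; plasma calibration 0.195313–25 μg/mL, 1/x2 weighting. Noncompartmental analysis; mean ± SD.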

**Q.** What does the source list for “HSDAVFTDNYTRLRKQVAAKKYLQSIKNKRY-NH2 (C-terminus assumed) [BAY 55-9837]”?
**A.** AUC(0-t): 2680 ± 160 ng·h/mL; clearance: 0.733 mL/min; half-life: 19.2 ± 3.6 min
